Assay results as given in ChEMBL document CHEMBL4627381, “Licochalcone A Selectively Resensitizes ABCG2-Overexpressing Multidrug-Resistant Cancer Cells to Chemotherapeutic Drugs” (J Nat Prod, 2020).

Experiments:
S1-M1-80 [1] = assay: Potentiation of topotecan-induced apoptosis in human S1-M1-80 cells harboring ABCG2 (unknown origin) assessed as necrotic cells at 10 uM incubated for 48 hrs by annexin V/propidium iodide staining based flow cytometry (reference value: 0.4%); format: functional
S1 [2] = assay: Effect on topotecan-induced cytotoxicity against human S1 cells assessed as fold change in topotecan IC50 at 2 uM after 72 hrs by MTT assay relative to topotecan IC50; format: functional
Procedure, shortened: (§1)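 Parental S1 colon and H460 lung cancer cells were exposed for 72 h to a mitoxantrone or topotecan concentration series, with or without modulator at 0.5–3.0 μM, and read by MTT. Fold-reversal is IC50 without modulator divided by IC50 with modulator, taken from dose-response curves of three independent experiments.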

[3] = molecular target: T1, Broad substrate specificity ATP-binding cassette transporter ABCG2 (Homo sapiens, UniProt Q9UNQ0); assay: Reversal of human ABCG2-mediated multidrug resistance in HEK293/R482 cells assessed as potentiation of mitoxantrone-induced cytotoxicity after 72 hrs by CCK8 assay; format: cell-based
T1 sequence (Q9UNQ0 whole entry): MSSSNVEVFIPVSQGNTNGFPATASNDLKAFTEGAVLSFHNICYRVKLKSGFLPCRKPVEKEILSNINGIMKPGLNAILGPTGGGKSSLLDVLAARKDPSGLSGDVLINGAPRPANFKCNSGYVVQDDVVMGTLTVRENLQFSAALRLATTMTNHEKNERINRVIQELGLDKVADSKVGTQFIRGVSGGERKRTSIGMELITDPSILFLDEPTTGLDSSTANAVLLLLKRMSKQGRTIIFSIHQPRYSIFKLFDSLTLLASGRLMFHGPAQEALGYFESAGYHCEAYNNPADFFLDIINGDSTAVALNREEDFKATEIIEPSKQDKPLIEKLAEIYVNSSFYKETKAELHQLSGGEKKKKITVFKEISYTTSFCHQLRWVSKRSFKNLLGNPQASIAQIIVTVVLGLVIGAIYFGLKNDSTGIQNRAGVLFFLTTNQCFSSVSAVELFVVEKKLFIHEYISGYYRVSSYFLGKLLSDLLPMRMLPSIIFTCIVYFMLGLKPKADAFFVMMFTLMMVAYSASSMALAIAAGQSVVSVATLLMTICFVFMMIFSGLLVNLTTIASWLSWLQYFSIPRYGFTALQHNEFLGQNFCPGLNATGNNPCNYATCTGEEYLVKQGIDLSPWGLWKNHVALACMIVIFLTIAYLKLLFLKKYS
Procedure, shortened: (§2)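 Cells were seeded at 5000/well for 24 h, then given colchicine, etoposide, mitoxantrone or topotecan ± non-toxic modulator (0.5–3.0 μM) for 72 h, with DMSO up to 0.5%. IC50 came from fitted curves (mean ± SD, three experiments). Fold-reversal = IC50 without modulator ÷ IC50 with modulator.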

[4] = molecular target: T1, Broad substrate specificity ATP-binding cassette transporter ABCG2; assay: Reversal of human ABCG2-mediated multidrug resistance in HEK293/R482 cells assessed as fold-change in topotecan IC50 at 1 uM after 72 hrs by CCK8 relative to topotecan IC50; format: cell-based; procedure, shortened: as §2
[5] = molecular target: T1, Broad substrate specificity ATP-binding cassette transporter ABCG2; assay: Reversal of human ABCG2-mediated multidrug resistance in HEK293/R482 cells assessed as fold-change in topotecan IC50 at 2 uM after 72 hrs by CCK8 relative to topotecan IC50; format: cell-based; procedure, shortened: as §2
HEK293 = assay: Effect on mitoxantrone-induced cytotoxicity against HEK293 cells assessed as fold change in mitoxantrone IC50 at 3 uM after 72 hrs by CCK8 assay relative to mitoxantrone IC50; format: cell-based; conditions: human, hek293, 72 h
Procedure, shortened: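 Reversal assay in parental pcDNA-HEK293 and transfected HEK293 lines (ABCB1 for colchicine, ABCC1 for etoposide, ABCG2 for mitoxantrone/topotecan). Substrate drug series was given with or without nontoxic modulator (0.5, 1.0, 2.0 or 3.0 μM) for 72 h, with a CCK-8 read-out. Fold-reversal is substrate IC50 without modulator divided by IC50 with modulator. Three independent experiments.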

[6] = molecular target: T1, Broad substrate specificity ATP-binding cassette transporter ABCG2; assay: Reversal of ABCG2 (unknown origin)-mediated multidrug resistance in human S1-M1-80 cells assessed as fold-change in mitoxantrone IC50 at 0.5 uM after 72 hrs by MTT assay relative to mitoxantrone IC50; format: cell-based; conditions: s1-m1-80, 72 h
Procedure, shortened: (§3)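 Cells held drug-free 7 days, seeded at 5000 per well for 24 h, then exposed 72 h to mitoxantrone or topotecan dilutions with DMSO (≤0.5%), LCA 0.5–3.0 μM, or Ko143 1.0 μM. Viability was read by MTT. IC50 came from fitted dose-response curves of three independent experiments. Fold-reversal = IC50 without modulator divided by IC50 with modulator.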

[7] = molecular target: T1, Broad substrate specificity ATP-binding cassette transporter ABCG2; assay: Reversal of ABCG2 (unknown origin)-mediated multidrug resistance in human H460-MX20 cells assessed as fold change in topotecan IC50 at 0.5 uM after 72 hrs by MTT assay relative to topotecan IC50; format: cell-based; procedure, shortened: as §3
S1 [8] = assay: Effect on mitoxantrone-induced cytotoxicity against human S1 cells assessed as fold change in mitoxantrone IC50 at 3 uM after 72 hrs by MTT assay relative to mitoxantrone IC50; format: functional; procedure, shortened: as §1
S1 [9] = assay: Induction of apoptosis in human S1 cells assessed as late apoptotic cells at 10 uM incubated for 48 hrs in presence of topotecan by annexin V/propidium iodide staining based flow cytometry (reference value: 3.6%); format: functional
Procedure, shortened: (§4)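 S1 cells were exposed for 48 h to DMSO, 10 μM compound, 5 μM topotecan, or 5 μM topotecan plus 10 μM compound. They were then stained with 1.25 μg/mL annexin V–FITC and 0.1 mg/mL PI for 15 min at room temperature. 10000 cells per sample were analysed by flow cytometry; three independent experiments.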

S1 [10] = assay: Induction of apoptosis in human S1 cells assessed as necrotic cells at 10 uM incubated for 48 hrs in presence of topotecan by annexin V/propidium iodide staining based flow cytometry (reference value: 0.2%); format: functional; procedure, shortened: as §4
[11] = molecular target: ATP-dependent translocase ABCB1 (Homo sapiens, UniProt P08183); assay: Reversal of human ABCB1-mediated multidrug resistance in HEK293/MDR19 cells assessed as fold change in colchicine IC50 at 3 uM after 72 hrs by CCK8 relative to colchicine IC50; format: cell-based; procedure, shortened: as §2
[12] = molecular target: Multidrug resistance-associated protein 1 (Homo sapiens, UniProt P33527); assay: Reversal of human ABCC1-mediated multidrug resistance in HEK293/MRP1 cells assessed as fold-change in etoposide IC50 at 2 uM after 72 hrs by CCK8 relative to etoposide IC50; format: cell-based; procedure, shortened: as §2
S1-M1-80 [13] = assay: Induction of apoptosis in human S1-M1-80 cells harboring ABCG2 (unknown origin) assessed as early apoptotic cells at 10 uM incubated for 48 hrs by annexin V/propidium iodide staining based flow cytometry (reference value: 2.8%); format: functional
S1 [14] = assay: Effect on mitoxantrone-induced cytotoxicity against human S1 cells assessed as fold change in mitoxantrone IC50 at 2 uM after 72 hrs by MTT assay relative to mitoxantrone IC50; format: functional; procedure, shortened: as §1
[15] = molecular target: T1, Broad substrate specificity ATP-binding cassette transporter ABCG2; assay: Reversal of human ABCG2-mediated multidrug resistance in HEK293/R482 cells assessed as fold change in mitoxantrone IC50 at 0.5 uM after 72 hrs by CCK8 assay relative to mitoxantrone IC50; format: cell-based; procedure, shortened: as §2
S1-M1-80 [16] = assay: Potentiation of topotecan-induced apoptosis in human S1-M1-80 cells harboring ABCG2 (unknown origin) assessed as early apoptotic cells at 10 uM incubated for 48 hrs by annexin V/propidium iodide staining based flow cytometry (reference value: 3%); format: functional

Chain of Multidrug resistance-associated protein 1 (P33527 whole entry): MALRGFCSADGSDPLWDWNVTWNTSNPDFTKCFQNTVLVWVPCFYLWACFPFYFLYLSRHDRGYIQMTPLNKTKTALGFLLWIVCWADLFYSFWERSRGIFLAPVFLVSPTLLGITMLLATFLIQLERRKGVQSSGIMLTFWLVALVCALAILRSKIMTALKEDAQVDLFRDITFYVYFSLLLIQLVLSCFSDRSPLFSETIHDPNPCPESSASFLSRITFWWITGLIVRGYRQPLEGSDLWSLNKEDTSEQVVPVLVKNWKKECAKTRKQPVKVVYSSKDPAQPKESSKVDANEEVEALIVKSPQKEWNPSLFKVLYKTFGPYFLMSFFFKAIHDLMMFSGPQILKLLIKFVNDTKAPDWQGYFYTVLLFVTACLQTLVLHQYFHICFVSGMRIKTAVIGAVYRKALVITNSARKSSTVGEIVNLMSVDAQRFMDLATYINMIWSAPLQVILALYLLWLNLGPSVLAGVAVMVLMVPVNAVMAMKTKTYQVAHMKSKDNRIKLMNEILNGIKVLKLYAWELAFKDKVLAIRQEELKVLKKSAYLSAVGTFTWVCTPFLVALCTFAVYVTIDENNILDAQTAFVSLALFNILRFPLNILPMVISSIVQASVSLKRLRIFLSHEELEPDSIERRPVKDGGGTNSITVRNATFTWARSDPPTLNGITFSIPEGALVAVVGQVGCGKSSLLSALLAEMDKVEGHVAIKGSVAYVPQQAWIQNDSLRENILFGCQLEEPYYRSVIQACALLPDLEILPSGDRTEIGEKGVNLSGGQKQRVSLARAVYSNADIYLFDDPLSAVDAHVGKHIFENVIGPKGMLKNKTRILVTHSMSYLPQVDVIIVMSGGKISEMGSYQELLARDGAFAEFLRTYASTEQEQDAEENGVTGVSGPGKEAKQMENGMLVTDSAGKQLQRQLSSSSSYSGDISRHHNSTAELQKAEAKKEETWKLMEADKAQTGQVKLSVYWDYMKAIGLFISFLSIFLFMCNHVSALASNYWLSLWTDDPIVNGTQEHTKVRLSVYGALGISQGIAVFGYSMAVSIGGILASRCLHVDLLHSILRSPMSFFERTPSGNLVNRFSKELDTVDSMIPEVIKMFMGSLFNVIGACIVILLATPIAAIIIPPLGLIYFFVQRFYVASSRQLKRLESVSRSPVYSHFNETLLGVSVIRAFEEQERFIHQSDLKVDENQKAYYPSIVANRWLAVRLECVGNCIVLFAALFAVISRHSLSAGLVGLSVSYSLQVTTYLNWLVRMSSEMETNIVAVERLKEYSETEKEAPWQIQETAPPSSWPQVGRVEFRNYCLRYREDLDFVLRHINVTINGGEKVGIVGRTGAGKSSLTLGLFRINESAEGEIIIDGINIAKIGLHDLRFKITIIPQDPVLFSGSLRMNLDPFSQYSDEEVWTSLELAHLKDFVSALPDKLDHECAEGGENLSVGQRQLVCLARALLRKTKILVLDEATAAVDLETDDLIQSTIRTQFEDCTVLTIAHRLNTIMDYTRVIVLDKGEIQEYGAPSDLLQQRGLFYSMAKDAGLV
Chain of ATP-dependent translocase ABCB1 (P08183 whole entry): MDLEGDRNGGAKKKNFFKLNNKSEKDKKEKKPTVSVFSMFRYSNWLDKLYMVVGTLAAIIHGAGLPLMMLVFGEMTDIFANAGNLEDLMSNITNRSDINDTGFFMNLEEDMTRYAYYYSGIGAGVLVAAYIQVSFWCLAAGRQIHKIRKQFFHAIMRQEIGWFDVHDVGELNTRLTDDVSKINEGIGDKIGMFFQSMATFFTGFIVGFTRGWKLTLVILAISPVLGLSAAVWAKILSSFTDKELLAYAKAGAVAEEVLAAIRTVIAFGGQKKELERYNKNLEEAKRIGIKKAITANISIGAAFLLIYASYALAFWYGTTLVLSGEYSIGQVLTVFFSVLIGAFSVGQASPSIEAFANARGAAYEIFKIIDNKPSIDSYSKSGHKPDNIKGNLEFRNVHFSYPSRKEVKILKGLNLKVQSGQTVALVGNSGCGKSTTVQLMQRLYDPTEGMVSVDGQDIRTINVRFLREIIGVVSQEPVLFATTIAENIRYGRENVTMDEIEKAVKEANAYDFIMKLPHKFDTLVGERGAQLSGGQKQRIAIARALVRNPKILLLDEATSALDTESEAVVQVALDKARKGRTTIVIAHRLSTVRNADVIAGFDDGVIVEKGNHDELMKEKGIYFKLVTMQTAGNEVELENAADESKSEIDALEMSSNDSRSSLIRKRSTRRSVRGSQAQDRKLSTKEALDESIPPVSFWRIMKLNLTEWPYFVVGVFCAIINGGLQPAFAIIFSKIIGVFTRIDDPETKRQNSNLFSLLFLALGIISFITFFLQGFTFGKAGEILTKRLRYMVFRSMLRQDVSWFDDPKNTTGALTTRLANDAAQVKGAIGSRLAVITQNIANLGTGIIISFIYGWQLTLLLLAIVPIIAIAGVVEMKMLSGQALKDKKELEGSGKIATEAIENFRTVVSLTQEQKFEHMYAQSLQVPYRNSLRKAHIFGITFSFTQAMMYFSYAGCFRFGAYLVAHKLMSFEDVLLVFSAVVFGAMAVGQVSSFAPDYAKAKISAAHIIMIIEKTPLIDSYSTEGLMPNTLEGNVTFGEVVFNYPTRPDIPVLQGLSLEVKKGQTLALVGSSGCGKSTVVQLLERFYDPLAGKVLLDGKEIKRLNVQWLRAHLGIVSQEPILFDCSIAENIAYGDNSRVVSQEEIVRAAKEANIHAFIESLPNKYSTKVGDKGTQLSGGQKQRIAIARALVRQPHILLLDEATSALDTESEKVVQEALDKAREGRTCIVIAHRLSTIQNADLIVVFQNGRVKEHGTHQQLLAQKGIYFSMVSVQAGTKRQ

C=CC(C)(C)c1cc(/C=C/C(=O)c2ccc(O)cc2)c(OC)cc1O [LICOAGROCHACONE A]
Activity (S1-M1-80 [1]): 0.8%
fold change (FC) (S1 [2]): 0.9
Activity [3]: Dose-dependent effect
fold change (FC) [4]: 3.9
fold change (FC) [5]: 4.6
fold change (FC) (HEK293): 1
fold change (FC) [6]: 1.9
fold change (FC) [7]: 3.6
fold change (FC) (S1 [8]): 1
Activity (S1 [9]): 22.5%
Activity (S1 [10]): 3%
fold change (FC) [11]: 0.9
fold change (FC) [12]: 1
Activity (S1-M1-80 [13]): 2.5%
fold change (FC) (S1 [14]): 1.1
fold change (FC) [15]: 2.7
Activity (S1-M1-80 [16]): 9%
